This note sets out measurements from ChEMBL document CHEMBL4041465, “Synthesis, characterization and molecular docking studies of substituted 4-coumarinylpyrano[2,3-c]pyrazole derivatives as potent antibacterial and anti-inflammatory agents” (2017).

Each structure is given as a SMILES string. Values after ≈ are worked out from the molar mass of the structure shown.

One assay has as its system Pseudomonas aeruginosa. The assay can be described thus: Antibacterial activity against Pseudomonas aeruginosa MTCC 25668 after 24 hrs by broth microdilution method. The format is functional. The settings on record: MTCC 25668, 24 h. Summed up: (§1)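 Broth tube dilution MIC in Brain Heart Infusion broth, triplicate per strain. Strains were subcultured at 35 °C for 48 h, then log-phase inoculum was grown from 3–5 colonies at 35 °C for 2–6 h and adjusted to 0.5 McFarland. […] serial dilutions were made over 10 tubes, with a media-plus-culture tube as negative control. Incubation was 24 h at 37 °C, and growth was read as turbidity.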
A general note: Dilution methods test growth across graded concentrations, often in twofold steps.

Assay [1] is described as follows: In vitro anti-inflammatory activity using hen egg assessed as inhibition of heat-induced egg albumin denaturation at 31.25 ug/ml incubated at 37 +/- 2 degC for 15 mins followed by incubation at 70 degC for 5 mins by UV spectrophotometric method relative to control. The format is functional. In a few lines:
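The 5 mL mix held 0.2 mL fresh hen egg albumin, 2.8 mL PBS pH 6.4 and 2 mL test solution, with water in place of test solution as control. It was held 15 min at 37±2 °C, heated 5 min at 70 °C and cooled, then absorbance was read at 660 nm against a vehicle blank. % inhibition = 100×(Abs control − Abs sample)/Abs control.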

The subject of a further assay is Escherichia coli. The assay can be described thus: Antibacterial activity against Escherichia coli MTCC 443 after 24 hrs by broth microdilution method. The format is functional. The settings on record: MTCC 443, 24 h. In a few lines: as §1
The subject of a further assay is Staphylococcus aureus. The assay can be described thus: Antibacterial activity against Staphylococcus aureus MTCC 12598 after 24 hrs by broth microdilution method. Format: functional. As to conditions: MTCC 12598, 24 h. Summed up: as §1
The subject of the next assay is Enterococcus faecalis. Nature of the assay: Antibacterial activity against Enterococcus faecalis MTCC 35550 after 24 hrs by broth microdilution method. Format: functional. As to conditions: MTCC 35550, 24 h. Summed up:
as §1

Assay [2] can be described thus: Potency index, ratio of compound effect to aceclofenac effect for in vitro anti-inflammatory activity using hen egg assessed as inhibition of heat-induced egg albumin denaturation.

As for `Cc1n[nH]c(O)c1C(CC(=O)O)c1cc(=O)oc2c1ccc1ccccc12` (stereo unspecified), the MIC worked out at 12.5 µg/mL (≈ 34.3 µM) against Pseudomonas aeruginosa, 6.25 µg/mL (≈ 17.2 µM) with Escherichia coli, 6.25 µg/mL (≈ 17.2 µM) in the assay on Staphylococcus aureus and 12.5 µg/mL (≈ 34.3 µM) in the assay on Enterococcus faecalis. For the same compound, in assay [1], the inhibition turned out to be 39.8%.
As for `Cc1ccc2c(C3C(C#N)=C(N)Oc4[nH]nc(C)c43)cc(=O)oc2c1` (stereo unspecified), the MIC against Pseudomonas aeruginosa worked out at 3.12 µg/mL (≈ 9.35 µM); in the assay with Escherichia coli, 0.78 µg/mL (≈ 2.33 µM); against Staphylococcus aureus, 6.25 µg/mL (≈ 18.7 µM); against Enterococcus faecalis, 12.5 µg/mL (≈ 37.4 µM). Moreover, the inhibition in assay [1] came out at 7.6%.
As for `CCOC(=O)C1=C(N)Oc2[nH]nc(C)c2C1c1cc(=O)oc2ccc(OC)cc12` (stereo unspecified), the MIC worked out at 6.25 µg/mL (≈ 15.7 µM) in the assay on Pseudomonas aeruginosa, 6.25 µg/mL (≈ 15.7 µM) against Escherichia coli, 1.56 µg/mL (≈ 3.93 µM) against Staphylococcus aureus and 3.12 µg/mL (≈ 7.86 µM) in the assay with Enterococcus faecalis. For the same compound, the Ratio in assay [2] came to 10. In addition, the inhibition in assay [1] came out at 51.4%.
Consider `COc1ccc2oc(=O)cc(C3C(C#N)=C(N)Oc4[nH]nc(C)c43)c2c1` (stereo unspecified), for which the MIC against Pseudomonas aeruginosa stood at 1.56 µg/mL (≈ 4.45 µM); against Escherichia coli it was 6.25 µg/mL (≈ 17.8 µM); in the assay on Staphylococcus aureus, 3.12 µg/mL (≈ 8.92 µM); with Enterococcus faecalis, 12.5 µg/mL (≈ 35.7 µM). Besides, the inhibition in assay [1] was 19.1%.
`Cc1ccc2oc(=O)cc(C(CC(=O)O)c3c(C)n[nH]c3O)c2c1` (stereo unspecified): the MIC with Pseudomonas aeruginosa stood at 25 µg/mL (≈ 76.1 µM); against Escherichia coli, 12.5 µg/mL (≈ 38.1 µM); against Staphylococcus aureus, 3.12 µg/mL (≈ 9.52 µM); against Enterococcus faecalis, 6.25 µg/mL (≈ 19 µM). Besides, the inhibition in assay [1] is 37.4%.
On the same counts, the results for `Cc1ccc2c(C3CC(=O)Oc4[nH]nc(C)c43)cc(=O)oc2c1` (stereo unspecified) are 6.25 µg/mL (≈ 20.1 µM), 12.5 µg/mL (≈ 40.3 µM), 6.25 µg/mL (≈ 20.1 µM), 6.25 µg/mL (≈ 20.1 µM) and 15.8%.
As for `Cc1n[nH]c2c1C(c1cc(=O)oc3c1ccc1ccccc13)C(C#N)=C(N)O2` (stereo unspecified), the MIC against Pseudomonas aeruginosa stood at 25 µg/mL (≈ 67.5 µM); with Escherichia coli, 25 µg/mL (≈ 67.5 µM); in the assay with Staphylococcus aureus, 6.25 µg/mL (≈ 16.9 µM); in the assay with Enterococcus faecalis it was 12.5 µg/mL (≈ 33.8 µM). In assay [1], the inhibition was found to be 14.4%.
For the compound `Cc1n[nH]c(O)c1C(CC(=O)O)c1cc(=O)oc2ccc(Cl)cc12` (stereo unspecified), the MIC stood at 50 µg/mL (≈ 143 µM) against Pseudomonas aeruginosa, 25 µg/mL (≈ 71.7 µM) with Escherichia coli, 1.56 µg/mL (≈ 4.47 µM) against Staphylococcus aureus and 6.25 µg/mL (≈ 17.9 µM) against Enterococcus faecalis. In addition, the Ratio in assay [2] turned out to be 10. Further, the inhibition in assay [1] is 42.6%.
Consider `CCOC(=O)C1=C(N)Oc2[nH]nc(C)c2C1c1cc(=O)oc2ccc(Cl)cc12` (stereo unspecified), for which the MIC against Pseudomonas aeruginosa was found to be 50 µg/mL (≈ 124 µM); against Escherichia coli it was 6.25 µg/mL (≈ 15.6 µM); against Staphylococcus aureus, 3.12 µg/mL (≈ 7.78 µM); against Enterococcus faecalis it was 6.25 µg/mL (≈ 15.6 µM). In assay [1], the inhibition was found to be 39.1%.
Turning to `CCOC(=O)C1=C(N)Oc2[nH]nc(C)c2C1c1cc(=O)oc2ccc(C)cc12` (stereo unspecified), the MIC in the assay on Pseudomonas aeruginosa turned out to be 6.25 µg/mL (≈ 16.4 µM); against Escherichia coli, 12.5 µg/mL (≈ 32.8 µM); in the assay with Staphylococcus aureus, 3.12 µg/mL (≈ 8.19 µM); in the assay with Enterococcus faecalis, 6.25 µg/mL (≈ 16.4 µM). In addition, the inhibition in assay [1] worked out at 24.8%.
In the case of `COc1ccc2oc(=O)cc(C(CC(=O)O)c3c(C)n[nH]c3O)c2c1` (stereo unspecified), the MIC was found to be 6.25 µg/mL (≈ 18.2 µM) against Pseudomonas aeruginosa, 3.12 µg/mL (≈ 9.08 µM) with Escherichia coli, 0.78 µg/mL (≈ 2.27 µM) in the assay on Staphylococcus aureus and 1.56 µg/mL (≈ 4.53 µM) with Enterococcus faecalis. Besides, the Ratio in assay [2] was found to be 10. For the same compound, the inhibition in assay [1] turned out to be 63.1%.
Consider `Cc1n[nH]c2c1C(c1cc(=O)oc3ccc(Cl)cc13)CC(=O)O2` (stereo unspecified), for which the MIC came out at 12.5 µg/mL (≈ 37.8 µM) in the assay on Pseudomonas aeruginosa, 6.25 µg/mL (≈ 18.9 µM) with Escherichia coli, 6.25 µg/mL (≈ 18.9 µM) against Staphylococcus aureus and 12.5 µg/mL (≈ 37.8 µM) in the assay on Enterococcus faecalis. Moreover, the inhibition in assay [1] amounted to 3.27%.
Take `O=C(O)c1cn(C2CC2)c2cc(N3CCNCC3)c(F)cc2c1=O` [CIPROFLOXACIN]: the figures for the MIC against Escherichia coli and against Enterococcus faecalis were 3.12 µg/mL (≈ 9.43 µM) and 6.25 µg/mL (≈ 18.9 µM), respectively.
Turning to `O=C(O)COC(=O)Cc1ccccc1Nc1c(Cl)cccc1Cl`, the inhibition in assay [1] worked out at 5.5%.
Regarding `COc1ccc2oc(=O)cc(C3CC(=O)Oc4[nH]nc(C)c43)c2c1` (stereo unspecified), the MIC against Pseudomonas aeruginosa stood at 6.25 µg/mL (≈ 19.2 µM); with Escherichia coli, 6.25 µg/mL (≈ 19.2 µM); against Staphylococcus aureus, 3.12 µg/mL (≈ 9.58 µM); with Enterococcus faecalis, 6.25 µg/mL (≈ 19.2 µM). The inhibition in assay [1] amounted to 29.3%.
As to `Cc1ccc2c(C(CC(=O)O)c3c(C)n[nH]c3O)cc(=O)oc2c1` (stereo unspecified), the MIC in the assay on Pseudomonas aeruginosa amounted to 12.5 µg/mL (≈ 38.1 µM); in the assay with Escherichia coli it was 6.25 µg/mL (≈ 19 µM); in the assay on Staphylococcus aureus, 3.12 µg/mL (≈ 9.52 µM); against Enterococcus faecalis it was 6.25 µg/mL (≈ 19 µM). Besides, the inhibition in assay [1] amounted to 40.6%.
Consider `Cc1n[nH]c2c1C(c1cc(=O)oc3c1ccc1ccccc13)CC(=O)O2` (stereo unspecified), for which the MIC is 6.25 µg/mL (≈ 18 µM) with Pseudomonas aeruginosa, 12.5 µg/mL (≈ 36.1 µM) in the assay on Escherichia coli, 12.5 µg/mL (≈ 36.1 µM) against Staphylococcus aureus and 12.5 µg/mL (≈ 36.1 µM) against Enterococcus faecalis. Also, the inhibition in assay [1] came out at 1.89%.
For the compound `Cc1ccc2oc(=O)cc(C3CC(=O)Oc4[nH]nc(C)c43)c2c1` (stereo unspecified), the MIC with Pseudomonas aeruginosa amounted to 12.5 µg/mL (≈ 40.3 µM); in the assay with Escherichia coli, 3.12 µg/mL (≈ 10.1 µM); against Staphylococcus aureus, 6.25 µg/mL (≈ 20.1 µM); in the assay on Enterococcus faecalis, 12.5 µg/mL (≈ 40.3 µM). Also, the inhibition in assay [1] worked out at 16%.
On to `Cc1ccc2oc(=O)cc(C3C(C#N)=C(N)Oc4[nH]nc(C)c43)c2c1` (stereo unspecified), for which the MIC with Pseudomonas aeruginosa worked out at 12.5 µg/mL (≈ 37.4 µM); against Escherichia coli, 12.5 µg/mL (≈ 37.4 µM); with Staphylococcus aureus, 6.25 µg/mL (≈ 18.7 µM); in the assay on Enterococcus faecalis it was 12.5 µg/mL (≈ 37.4 µM). Further, the inhibition in assay [1] worked out at 10.3%.
For `Cc1n[nH]c2c1C(c1cc(=O)oc3ccc(Cl)cc13)C(C#N)=C(N)O2` (stereo unspecified), the MIC against Pseudomonas aeruginosa was 12.5 µg/mL (≈ 35.2 µM); with Escherichia coli it was 3.12 µg/mL (≈ 8.81 µM); against Staphylococcus aureus, 3.12 µg/mL (≈ 8.81 µM); against Enterococcus faecalis, 6.25 µg/mL (≈ 17.6 µM). Besides, the inhibition in assay [1] was found to be 28%.
As to `CCOC(=O)C1=C(N)Oc2[nH]nc(C)c2C1c1cc(=O)oc2c1ccc1ccccc12` (stereo unspecified), the MIC in the assay on Pseudomonas aeruginosa came out at 6.25 µg/mL (≈ 15 µM); in the assay on Escherichia coli, 6.25 µg/mL (≈ 15 µM); against Staphylococcus aureus, 3.12 µg/mL (≈ 7.49 µM); against Enterococcus faecalis it was 12.5 µg/mL (≈ 29.9 µM). Further, the inhibition in assay [1] was 37.6%.
Regarding `CCOC(=O)C1=C(N)Oc2[nH]nc(C)c2C1c1cc(=O)oc2cc(C)ccc12` (stereo unspecified), the MIC in the assay with Pseudomonas aeruginosa came out at 12.5 µg/mL (≈ 32.8 µM); against Escherichia coli, 3.12 µg/mL (≈ 8.19 µM); with Staphylococcus aureus, 3.12 µg/mL (≈ 8.19 µM); in the assay with Enterococcus faecalis it was 25 µg/mL (≈ 65.6 µM). In addition, in assay [1], the inhibition amounted to 28.7%.

A word on the MIC: it is the least concentration at which growth counts as inhibited. Low values mean greater potency, high ones weaker potency. The term inhibition denotes the share of the control response that was lost under treatment.
